Measured values taken from ChEMBL document CHEMBL4513216, “Probing the Open Global Health Chemical Diversity Library for Multistage-Active Starting Points for Next-Generation Antimalarials” (ACS Infect Dis, 2020).

Assay: Toxicity liver stage against HepG2, at 10uM
Format: cell-based
Set-up: test concentration 10 uM, cell line HepG2-A16-CD81EGFP
Conditions: human, HepG2-A16-CD81EGFP cells; read-out: INHIBITION
How it was run: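 Uninfected HepG2-A16-CD81EGFP cells, 3 × 10^3 per well, 1536-well, plated on prespotted compound at 10 μM final, parasite-free screening media added to match infected plates; puromycin 10 μM positive, DMSO 0.5% negative; run in parallel with 48 h PbLuc assay at 37 °C, 5% CO2; viability by CellTiter-Glo luminescence, normalized to controls.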

| Structure (SMILES) | cytotoxicity at 10 µM [%] |
| --- | --- |
| Cn1c(C(N)=O)cc2c1CN(C(=O)C1CC(=O)N(C(C)(C)C)C1)CC2 (configuration not stated) | -49.6 |
| COc1ccccc1OCCn1c(C)c(C)oc1=O | -3.05 |
| Cn1nc(CN2CCCN(C3CCCC3)CC2)c2c(Cl)cccc21 | 11 |
| CC1(C)CN(C(=O)c2cnc(CN3CCCC3)s2)CC[C@]1(C)O | -15.1 |
| Cc1cc(N2CCCN(Cc3ccc(C)o3)CC2)ccn1 | -5.51 |
| COc1ncc(C(=O)N2CCCC3(C=Cc4ccccc4O3)CC2)cn1 (configuration not stated) | 7.61 |
| COC(=O)c1ccc(N2CCN(C(=O)CCCc3cn[nH]c3)CC2)cc1 | -4.32 |
| Cc1cc(C(F)(F)F)nc(CNC(=O)CCCN2CCCCC2)n1 | -53.1 |
| Cc1cccc(CN2CCCC(O)(CNCCc3c[nH]cn3)C2=O)c1 (configuration not stated) | 1.31 |
| C[C@@H]1CN(C2CCN(c3ccccc3F)CC2)C[C@]1(C)O | -2.19 |
| CCNc1ncc(C(=O)NC(CC)c2ccnn2C)cn1 (configuration not stated) | -2.4 |
| O=C(CC1COCCN1)NCCc1nc(-c2ccccn2)no1 (configuration not stated) | -0.849 |
| CCOCC(=O)N1CCC(Cc2nnc(SC)n2C)CC1 | -53 |
| CC(C)CN1CCCC1c1ccc(C(=O)Nc2cn(C)nn2)s1 (configuration not stated) | -4.69 |
| Cn1ccc(C(=O)N2CCC3(CCC(=O)N(C4CCCC4)C3)CC2)n1 | -6.19 |
| Cn1c(N2CCOCC2)nc2cc(C(=O)NCc3cccnc3)ccc21 | 0.678 |
| COc1cc(C)cc(-c2nc3c([nH]2)CCNC3)c1OC | 4.46 |
| COc1cc(C2CC(=O)Nc3c2nc2n3CCCC2)ccc1O (configuration not stated) | -4.27 |
| O=c1cc(-c2cccnc2)nc(-c2ccc(CN3CC[C@@H](O)C3)cc2)[nH]1 | 2.89 |

| Structure (SMILES) | cytotoxicity at 10 µM [%] |
| --- | --- |
| CCc1cc(NCCCC2CCOC2)n2nccc2n1 (configuration not stated) | 5.04 |
| Cn1nc(C2CCCN(C(=O)Cc3ccsc3)C2)c2nccnc21 (configuration not stated) | 4.68 |
| Cc1cccc2cc(CNCCCN3CCOCC3)c(=O)[nH]c12 | 0.127 |
| Cc1nc(CN2CCCC(NCc3sccc3C)C2)no1 (configuration not stated) | -2.85 |
| CC(=O)N1CCC(NC(=O)N2CCN(c3cnccn3)CC2)CC1 | 6.47 |
| CCOc1ccc(CN2CCN(C(=O)c3cc(C4CC4)[nH]n3)CC2)cc1 | 36.1 |
| CN1CCOC(CN(C(=O)CN2CCCC2=O)c2nccs2)C1 (configuration not stated) | -7.06 |
| Cc1nn(C)c(Cl)c1C1CCCN1C(=O)c1ccc(O)nc1 (configuration not stated) | -11.2 |
| CCOc1ccc2c(c1)CN(Cc1nc3c(cnn3C)c(=O)[nH]1)CC2 | -0.373 |
| Cc1ccc(-c2noc(CN3CCCC(Cn4cncn4)C3)n2)cc1 (configuration not stated) | -7.12 |
| CN(CC(=O)N1CCCC1Cn1cccn1)Cc1ccccc1 (configuration not stated) | -2.12 |
| COc1cc(C)sc1C(=O)N1CCCC(n2nc(C)nc2C)C1 (configuration not stated) | -13.6 |
| O=C(c1cc2ccccc2[nH]1)N1CCCCC1Cn1cccn1 (configuration not stated) | 1.27 |
| CC(NCc1ccccc1Cl)c1ccc(OCC(=O)NC2CC2)cc1 (configuration not stated) | -12.7 |
| O=C(O)c1cc(S(=O)(=O)Nc2ccc(F)c(Cl)c2)cc2c1OCCO2 | -2.33 |
| CCc1noc(CN2CCN(CC(O)c3ccccc3)CC2)n1 (configuration not stated) | 1.19 |
| O=c1[nH]c(CN2CCOC(Cn3cccn3)C2)nc2ccccc12 (configuration not stated) | -2.32 |
| Cc1cc(C2CCCN2CCC(=O)N2CCc3sccc3C2)no1 (configuration not stated) | -16.1 |
| O=C(Cc1noc2ccccc12)N1CCCC1c1noc(C2CC2)n1 (configuration not stated) | 61.5 |

| Structure (SMILES) | cytotoxicity at 10 µM [%] |
| --- | --- |
| Cc1ccoc1C(=O)NCC(Cc1ccc(F)cc1)C(N)=O (configuration not stated) | -0.77 |
| CC(C)c1nc(CN2CCCCC2)cs1 | 20.2 |
| Cn1cc(CN2Cc3c(cnn3C)C(COCC3CC3)C2)cn1 (configuration not stated) | -2.8 |
| Cc1cccc(CN2Cc3[nH]nc(COCC4CC4)c3C2)n1 | 3.79 |
| CCOCC1CN(c2ccc(C)nn2)Cc2cnn(CC)c21 (configuration not stated) | 9.41 |
| COc1ccc(CNC(C)c2ccccc2Cl)c(OC)c1OC (configuration not stated) | 8.01 |
| O=C(c1ccccc1)N1CCO[C@@H]2CN(c3ncccn3)C[C@@H]2C1 | -6.63 |
| c1cc(-c2ccc3nc(C4CCN(CC5CC5)CC4)nn3c2)ccn1 | -0.966 |
| CN(Cc1cccnc1)C1CC2(CCN(c3ccccn3)CC2)C1 | 2.86 |
| CCc1cccc2c(CC(=O)N(C)CCN(C)C)c(C)[nH]c12 | 1.26 |
| c1cnc(NCc2cncc3c2CCN(CC2CC2)C3)nc1 | -101 |
| Cn1cnc2c(-c3cccnc3)nc(C3CCNCC3)cc21 | -99.9 |
| CC(C)CN1CC[C@H]2OCC[C@@H](C(=O)N3CCCO3)[C@@H]2C1 | 3.45 |
| Cc1noc([C@]23COC[C@H]2CN(Cc2cc(C)on2)C3)n1 | 0.841 |
| O=C(N[C@H]1CN(Cc2ccsc2)[C@@H]2CCCO[C@H]12)C1CC1 | 4.62 |
| Cc1ccc(N2CCN(C)c3ncccc3C2)nn1 | -3.77 |
| c1ccc(NC[C@@H]2CCC[C@@H]3CN(c4ncccn4)C[C@@H]32)nc1 | -106 |
| O=c1[nH]c2cn(-c3cccc(F)c3)c(=O)n2[nH]1 | -0.687 |
| CCCN1C[C@@H]2CC[C@H]1CN(Cc1cccc(-n3cccn3)c1)C2 | -1.69 |
